The subject of one data set is HepG2. Briefly: Cytotoxicity against human HepG2 cells measured after 24 hrs by MTT assay. Conditions: HepG2, 24 h; call rule not given here. It is filed as functional, cell-based. An outline of the steps: (§1)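 Cells were kept in RPMI 1640 with 10% FBS, penicillin and streptomycin at 37°C in 5% CO2. Seeding was given for A375 only, at 1×10^4/well. After 24 h, cells were exposed to compounds for 24 h; compounds were dissolved in DMSO and diluted in medium containing 0.1% DMSO. Cells were washed, given 5 mg/mL MTT for 4 h, and formazan was dissolved in DMSO and read at 492 nm. Three independent experiments were run in triplicate, with IC50 taken from viability curves.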
A general note: Tetrazolium dyes change colour on reduction, which living cells bring about.

Data set [1] in a line: Cytotoxicity against HELF cells measured after 24 hrs by MTT assay. Conditions: Homo sapiens. The class given is cell-based. An outline of the steps: as §1
A further data set relates to BGC-823. Briefly: Cytotoxicity against human BGC823 cells measured after 24 hrs by MTT assay. Conditions: BGC-823, 24 h. It is filed as functional, cell-based. An outline of the steps:
as §1

Data set [2] concerns A-375. Put plainly: Cytotoxicity against human A375 cells measured after 24 hrs by MTT assay. It is filed as functional, cell-based. Conditions: A-375, 24 h. An outline of the steps: as §1
Data set [3] relates to HeLa. Put plainly: Induction of apoptosis in human HeLa cells assessed as live cells at 1 uM measured after 24 hrs by Annexin V-FITC/propidium iodide staining based flow cytometry (reference value: 99.9 %). The class given is functional. Background: Flow cytometry measures light scatter and fluorescence of single cells or particles in a stream.
Data set [4] has as its system A-375. Put plainly: Induction of apoptosis in human A375 cells assessed as chromatin condensation measured after 24 hrs by DAPI staining based fluorescence microscopic analysis. It is filed as functional, cell-based. An outline of the steps: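 A375 cells were treated with 1, 2 or 4 μM for 24 h, washed, and fixed in cold methanol:acetic acid (3:1) for 10 min. They were stained with 1 μg/mL DAPI at 37°C for 5 min and imaged by fluorescence microscopy at 364 nm, 400×, for nuclear morphology.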

Data set [5] concerns HeLa. Put plainly: Induction of apoptosis in human HeLa cells assessed as late apoptotic cells at 1 uM measured after 24 hrs by Annexin V-FITC/propidium iodide staining based flow cytometry (reference value: 0.058 %). It is filed as functional.
Data set [6] deals with HeLa. Briefly: Induction of apoptosis in human HeLa cells assessed as early apoptotic cells at 1 uM measured after 24 hrs by Annexin V-FITC/propidium iodide staining based flow cytometry (reference value: 0.078 %). It is filed as functional.
In data set [7] the test system is HeLa. Put plainly: Induction of apoptosis in human HeLa cells assessed as necrotic cells at 1 uM measured after 24 hrs by Annexin V-FITC/propidium iodide staining based flow cytometry relative to control. It is filed as functional.
Data set [8] concerns A-375. Briefly: Induction of apoptosis in human A375 cells assessed as increase in caspase-3 expression measured after 24 hrs by Western blot analysis. The class given is functional, cell-based. Summed up: (§2)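 A375 cells were treated for 24 h at 5 or 10 μM. Lysates were clarified at 12,000 g for 5 min at 4°C and protein measured by BCA. Equal protein was run on 10% SDS-PAGE and transferred to PVDF. Primary antibodies (1:1000) were applied overnight at 4°C, then secondary (1:5000) for 2 h at 37°C. Detection was by chemiluminescence with densitometry, GAPDH as internal reference.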
On the technique in general: Immunoblotting shows a protein as a band on a membrane.

In data set [9] the test system is A-375. Briefly: Induction of apoptosis in human A375 cells assessed as increase in P53 expression measured after 24 hrs by Western blot analysis. The class given is functional, cell-based. Summed up: as §2
In data set [10] the test system is A-375. Put plainly: Induction of apoptosis in human A375 cells assessed as increase in intracellular ROS production at 1 uM measured after 24 hrs by DCF-DA fluorescence dye based flow cytometry relative to control. It is filed as functional. An outline of the steps:
(§3)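 A375 cells were exposed to treatments for 24 h and washed with PBS. They were loaded with 20 µM DCF-DA in serum-free DMEM at 37°C for 30 min, washed with ice-cold PBS and harvested. Mean DCF fluorescence was measured by flow cytometry as the ROS level; n=3, mean±SD, relative to untreated cells.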

For data set [11], the system named is A-375. Briefly: Induction of apoptosis in human A375 cells assessed as increase in intracellular ROS production at 2 uM measured after 24 hrs by DCF-DA fluorescence dye based flow cytometry relative to control. The class given is functional. An outline of the steps: as §3
Data set [12] relates to A-375. Briefly: Induction of apoptosis in human A375 cells assessed as increase in intracellular ROS production measured after 24 hrs by DCF-DA fluorescence dye based flow cytometry. It is filed as functional, cell-based. Summed up: as §3
Data set [13] has as its system A-375. Put plainly: Induction of apoptosis in human A375 cells assessed as loss of mitochondrial membrane potential measured after 30 mins by DiOC6 dye based flow cytometry. It is filed as functional, cell-based. An outline of the steps: (§4)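 A375 cells were treated at 0, 1, 2 or 4 μM, then loaded with 50 nM DiOC6 in serum-free DMEM at 37°C for 30 min. Cells were washed twice with ice-cold PBS, harvested and analysed by flow cytometry. ΔΨm is expressed as percent change versus untreated cells, as mean±SD of three determinations.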

For data set [14], the system named is A-375. Put plainly: Induction of apoptosis in human A375 cells assessed as decrease in mitochondrial membrane potential at 1 uM measured after 30 mins by DiOC6 dye based flow cytometry relative to control. More on the design: scale not given: the % may be the effect or the level left. The class given is functional. Summed up: as §4
Data set [15] deals with A-375. Briefly: Induction of apoptosis in human A375 cells assessed as decrease in mitochondrial membrane potential at 4 uM measured after 30 mins by DiOC6 dye based flow cytometry relative to control. The class given is functional. Further details: scale not given: the % may be the effect or the level left. An outline of the steps: as §4
Data set [16] is described as follows: Drug uptake in mitochondria of human A375 cells at 2 uM measured after 24 hrs by Mito-Tracker Green staining based laser confocal microscopic analysis. It is filed as ADME. An outline of the steps:
(§5)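 A375 cells were plated at 10^5 cells/mL for 24 h to about 70% confluence. They were exposed to 2 μM at 37°C for 24 h, washed, then stained with 100 nM Mito-Tracker Green (488 nm) for 30 min. After PBS washes, compound fluorescence (568 nm) and the mitochondrial stain were imaged by laser confocal microscopy.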

The nature of data set [17]: Drug uptake in nucleus of human A375 cells at 2 uM measured after 24 hrs by Mito-Tracker Green staining based laser confocal microscopic analysis. It is filed as ADME. An outline of the steps:
as §5

Data set [18] has as its system HeLa. Briefly: Reduction in mitochondrial membrane potential in mitochondria isolated from human HeLa cells measured after 2 hrs by DiOC6 dye based HSFCM analysis. The class given is functional, cell-based. Summed up:
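Mitochondria isolated from HeLa cells were treated at 0, 1, 10, 50 or 100 µM for 2 h at 37°C and washed with MT buffer. They were stained with 500 nM DiOC6 for 15 min at 37°C, washed twice and resuspended in MT buffer. Analysis was on a laboratory-built high-sensitivity flow cytometer, recording median and mean green fluorescence against drug concentration.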

Usually IC50 stands for the point on the concentration scale where inhibition reaches its midpoint. `CCCCCCCCCC[N+](C)(CCCCCCCCCC)Cc1ccc2c(c1)C(=O)c1ccccc1C2=O`: the concentration for half-maximal inhibition (IC50) turned out to be 1.57 µM with HepG2 and 5.84 µM in data set [1].
For `Cc1cc(O)c2c(c1)C(=O)c1cc(O)cc(O)c1C2=O` [EMODIN], the IC50 is > 50 µM in the data set with HepG2, 46.3 µM in data set [1], > 50 µM in the data set on BGC-823 and 44.9 µM with A-375 [2].
For `CCCCCCCC[N+](CCCCCCCC)(CCCCCCCC)Cc1cc(OC)c2c(c1)C(=O)c1cc(OC)cc(OC)c1C2=O`, the half-maximal inhibitory concentration (IC50) is 5.45 µM with HepG2, 4.5 µM in [1], 5 µM with BGC-823 and 3.46 µM in the data set with A-375 [2].
In the case of `CCCCCCCCCC[N+](C)(CCCCCCCCC)Cc1cc(O)c2c(c1)C(=O)c1cc(OC)cc(O)c1C2=O` (stereo not given), the half-inhibitory concentration (IC50) in the data set on HepG2 was determined as 3.97 µM; in data set [1] it was 9.56 µM; with BGC-823, 3.85 µM; with A-375 [2], 2.2 µM.
Take `CCCCCCCCC[N+](C)(CCCCCCCCC)Cc1cc(O)c2c(c1)C(=O)c1cc(OC)cc(O)c1C2=O`: the IC50 in the data set on HepG2 turned out to be 7.39 µM; in data set [1], 9.83 µM; in the data set with BGC-823, 3.93 µM; in the data set with A-375 [2], 2.63 µM.
For `CCCCCCCCC[N+](C)(CCCCCCCC)Cc1cc(O)c2c(c1)C(=O)c1cc(OC)cc(O)c1C2=O.[Br-]` (stereo not given), the Activity in the data set with HeLa [3] was 3.73%; in the data set with A-375 [4], “Dose-dependent effect”; with HeLa [5], 60.8%; with HeLa [6] it was 0.444%; with HeLa [7], 35%; in the data set on A-375 [8], “Dose-dependent effect”. Also, the Activity entry in the data set with A-375 [9] was “Dose-dependent effect”; in the data set on A-375 [12], “Dose-dependent effect”; in the data set on A-375 [13] it was “Dose-dependent effect”; in the data set on A-375 [14], 25%; in the data set on A-375 [15] it was 38%; with HeLa [18], “Dose-dependent effect”. Moreover, the half-inhibitory concentration (IC50) in the data set on HepG2 was 4.12 µM; in data set [1], 9.65 µM; in the data set with BGC-823, 2.79 µM; with A-375 [2], 1.39 µM. Further, the “fold change (FC)” value with A-375 [10] was found to be 2.7; with A-375 [11] it was 5.8. Also, the values for the Drug uptake entry in data set [16] and in [17] were “Active” and “Not Active”, respectively.
As for `COCCOCC[N+](CCOCCOC)(CCOCCOC)Cc1cc(OC)c2c(c1)C(=O)c1cc(OC)cc(OC)c1C2=O`, the IC50 (with HepG2; in data set [1]; in the data set with BGC-823; with A-375 [2]) was > 100 µM in each case.
On to `CCCCCCCC[N+](C)(CCCCCCCC)Cc1cc(O)c2c(c1)Cc1cc(O)cc(O)c1C2=O`, for which the IC50 (with HepG2; in data set [1]) was > 100 µM in each case.
Regarding `CCCCCCCCC[N+](C)(CCOCCOCCO)Cc1cc(OC)c2c(c1)C(=O)c1cc(OC)cc(OC)c1C2=O` (stereo not given), the IC50 in the data set with HepG2 turned out to be 37.7 µM; in [1], 40.4 µM; in the data set on BGC-823 it was 32.7 µM; with A-375 [2], 28.9 µM.
`CCCCCCCCC[N+](C)(C)Cc1cc(O)c2c(c1)C(=O)c1cc(OC)cc(O)c1C2=O`: the half-maximal inhibitory concentration (IC50) in the data set on HepG2 was found to be 10.4 µM; in data set [1], 21.6 µM; in the data set with BGC-823, 9.76 µM; with A-375 [2] it was 9.87 µM.
`CC(=O)O[C@H]1C(=O)[C@@]2(C)[C@H]([C@H](OC(=O)c3ccccc3)[C@]3(O)C[C@H](OC(=O)[C@H](O)[C@@H](NC(=O)c4ccccc4)c4ccccc4)C(C)=C1C3(C)C)[C@]1(OC(C)=O)CO[C@@H]1C[C@@H]2O` [PACLITAXEL]: the midpoint of inhibition with A-375 [2], the IC50, lay at 11.3 µM.
In the case of `CCCCCCCC[N+](C)(CCCCCCCC)Cc1ccc2c(c1)C(=O)c1ccccc1C2=O`, the IC50 in the data set with HepG2 came out at 2.08 µM; in [1], 8.46 µM.

Values taken from ChEMBL document CHEMBL4041505, “Synthesis, SAR and pharmacological characterization of novel anthraquinone cation compounds as potential anticancer agents” (Eur J Med Chem, 2017).
